The target of series [1] is T1, Toll-like receptor 7 (Homo sapiens) (UniProt Q9NYK1).
T1 sequence (whole entry): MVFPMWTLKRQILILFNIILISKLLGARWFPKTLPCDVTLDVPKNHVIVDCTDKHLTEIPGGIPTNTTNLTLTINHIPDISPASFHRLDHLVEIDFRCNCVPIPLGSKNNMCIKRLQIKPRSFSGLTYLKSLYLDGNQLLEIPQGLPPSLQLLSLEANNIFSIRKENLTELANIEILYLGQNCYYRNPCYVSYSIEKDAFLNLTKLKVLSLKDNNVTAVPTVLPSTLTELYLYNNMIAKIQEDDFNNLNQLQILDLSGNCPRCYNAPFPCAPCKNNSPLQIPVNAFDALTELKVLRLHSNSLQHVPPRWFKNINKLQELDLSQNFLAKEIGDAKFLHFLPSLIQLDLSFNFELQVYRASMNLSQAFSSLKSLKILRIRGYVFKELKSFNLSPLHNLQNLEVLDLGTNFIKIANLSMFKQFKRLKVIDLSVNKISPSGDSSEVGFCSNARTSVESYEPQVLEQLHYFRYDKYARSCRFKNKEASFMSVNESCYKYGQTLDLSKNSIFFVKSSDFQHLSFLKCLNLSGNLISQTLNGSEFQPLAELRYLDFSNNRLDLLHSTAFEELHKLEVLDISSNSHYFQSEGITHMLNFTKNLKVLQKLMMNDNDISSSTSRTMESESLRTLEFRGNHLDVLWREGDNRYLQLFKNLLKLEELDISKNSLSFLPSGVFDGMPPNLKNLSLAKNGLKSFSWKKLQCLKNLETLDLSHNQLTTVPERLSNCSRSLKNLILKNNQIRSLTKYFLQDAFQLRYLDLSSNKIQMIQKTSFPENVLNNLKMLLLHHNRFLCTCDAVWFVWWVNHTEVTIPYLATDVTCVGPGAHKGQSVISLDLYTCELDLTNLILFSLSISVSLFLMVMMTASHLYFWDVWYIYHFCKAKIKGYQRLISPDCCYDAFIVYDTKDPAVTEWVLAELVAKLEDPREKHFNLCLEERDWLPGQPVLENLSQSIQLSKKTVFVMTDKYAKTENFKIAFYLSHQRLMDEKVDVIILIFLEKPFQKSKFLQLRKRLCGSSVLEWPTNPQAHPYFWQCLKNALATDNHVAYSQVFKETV
Briefly: Agonist activity at TLR7 in human PBMC assessed as suppression of HCV replicon replication in human HuH7 luc/neo cells harboring RNA encoding bicistronic expression construct comprising wild type HCV type 1b NS3-NS5B regions exposed to conditioned media from compound treated PBMCs after 24 hrs by luciferase reporter gene assay. It counts as cell-based. The essentials: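 Human PBMCs were incubated with compound. Their medium was then transferred onto an HCV replicon system, so the antiviral read-out reflects interferon and cytokines the PBMCs induced. Values are reported as lowest effective concentration (LEC), averaged when determined in two or more independent experiments.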
In general terms: In antiviral work, replicon cells carry a viral genome segment that copies itself.

For series [2], the target named is Alpha-1A adrenergic receptor. Briefly: Inhibition of alpha-1A adrenergic receptor (unknown origin).
A short description of series [3]: Metabolic stability in mouse liver microsomes assessed as compound metabolized at 1 uM after 15 mins. Conditions: read-out: Drug metabolism. It counts as ADME, microsome. The essentials: (§1)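 Mouse (M) or human (H) liver microsomes incubated with compound at 1 μM; percent metabolized after 15 min.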
(In general: Liver microsomes are a subcellular fraction often used to study metabolism.)

Series [4] addresses T1, Toll-like receptor 7 (Homo sapiens). The series is described as follows: Agonist activity at human TLR7 expressed in HEK293 cells assessed as induction of receptor activation incubated for 6 hrs by NF-kappaB-luciferase reporter gene assay. It counts as cell-based. The essentials: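 HEK cell-based assay using a wild-type TLR7 expression vector; a parallel TLR8 vector construct served for selectivity. Results are expressed as lowest effective concentration (LEC), averaged over independent experiments where determined two or more times. A separate HEK 293 cytotoxicity (TOX) assay gave CC50 alongside.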

In another series the target is Cytochrome P450 2D6 (Homo sapiens, UniProt P10635). Briefly: Inhibition of CYP2D6 (unknown origin). Format: ADME.
Cytochrome P450 2D6, sequence (P10635 whole entry): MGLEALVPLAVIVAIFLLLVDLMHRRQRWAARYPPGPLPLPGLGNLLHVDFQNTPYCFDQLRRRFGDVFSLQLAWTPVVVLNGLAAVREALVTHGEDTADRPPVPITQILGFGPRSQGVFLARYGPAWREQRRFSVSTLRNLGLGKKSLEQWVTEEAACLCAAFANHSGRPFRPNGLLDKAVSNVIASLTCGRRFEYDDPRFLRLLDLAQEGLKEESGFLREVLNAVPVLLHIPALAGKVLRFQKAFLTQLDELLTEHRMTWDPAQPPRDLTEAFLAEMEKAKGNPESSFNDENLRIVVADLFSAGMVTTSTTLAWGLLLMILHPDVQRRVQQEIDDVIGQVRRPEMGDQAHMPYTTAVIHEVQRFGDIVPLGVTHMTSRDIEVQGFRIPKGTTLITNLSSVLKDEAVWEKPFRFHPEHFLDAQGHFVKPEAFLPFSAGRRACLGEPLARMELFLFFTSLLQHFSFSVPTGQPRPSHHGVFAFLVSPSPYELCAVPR
In series [5] the target is Voltage-gated inwardly rectifying potassium channel KCNH2 (Homo sapiens, UniProt Q12809). Briefly: Inhibition of radioligand binding to human ERG expressed in HEK293 cell membranes by scintillation counting method.
Voltage-gated inwardly rectifying potassium channel KCNH2, sequence (Q12809 whole entry): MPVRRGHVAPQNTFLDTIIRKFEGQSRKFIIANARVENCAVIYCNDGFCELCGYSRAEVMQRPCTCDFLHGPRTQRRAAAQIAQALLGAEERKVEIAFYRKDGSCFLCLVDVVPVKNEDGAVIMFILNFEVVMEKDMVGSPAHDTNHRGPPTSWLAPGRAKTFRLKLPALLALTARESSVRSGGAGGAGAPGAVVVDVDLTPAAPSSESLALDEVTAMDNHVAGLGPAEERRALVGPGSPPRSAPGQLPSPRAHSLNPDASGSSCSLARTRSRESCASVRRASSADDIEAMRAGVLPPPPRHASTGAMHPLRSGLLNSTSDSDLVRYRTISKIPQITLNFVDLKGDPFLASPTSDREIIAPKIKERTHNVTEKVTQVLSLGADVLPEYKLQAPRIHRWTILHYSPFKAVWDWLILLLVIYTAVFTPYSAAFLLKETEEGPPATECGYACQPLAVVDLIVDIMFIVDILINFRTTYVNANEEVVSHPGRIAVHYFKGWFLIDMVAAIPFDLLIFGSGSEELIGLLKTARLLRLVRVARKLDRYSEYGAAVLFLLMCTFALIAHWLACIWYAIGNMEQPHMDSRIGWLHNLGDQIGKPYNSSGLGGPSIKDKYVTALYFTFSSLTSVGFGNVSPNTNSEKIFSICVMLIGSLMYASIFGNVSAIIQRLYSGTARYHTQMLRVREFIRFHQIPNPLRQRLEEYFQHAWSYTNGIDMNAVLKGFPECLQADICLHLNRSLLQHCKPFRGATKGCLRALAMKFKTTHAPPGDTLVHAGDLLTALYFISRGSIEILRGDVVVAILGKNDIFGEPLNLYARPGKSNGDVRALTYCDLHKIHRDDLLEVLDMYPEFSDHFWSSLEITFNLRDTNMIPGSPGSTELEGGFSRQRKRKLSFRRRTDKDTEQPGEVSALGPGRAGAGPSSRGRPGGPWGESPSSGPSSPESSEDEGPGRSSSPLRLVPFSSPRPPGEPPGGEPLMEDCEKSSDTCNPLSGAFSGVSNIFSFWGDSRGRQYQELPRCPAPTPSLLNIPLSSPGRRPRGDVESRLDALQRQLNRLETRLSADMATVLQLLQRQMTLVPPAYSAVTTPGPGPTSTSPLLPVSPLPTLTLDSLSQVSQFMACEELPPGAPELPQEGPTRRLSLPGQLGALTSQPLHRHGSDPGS
Series [6] concerns the target T2, Toll-like receptor 8 (Homo sapiens) (UniProt Q9NR97).
T2 sequence (whole entry): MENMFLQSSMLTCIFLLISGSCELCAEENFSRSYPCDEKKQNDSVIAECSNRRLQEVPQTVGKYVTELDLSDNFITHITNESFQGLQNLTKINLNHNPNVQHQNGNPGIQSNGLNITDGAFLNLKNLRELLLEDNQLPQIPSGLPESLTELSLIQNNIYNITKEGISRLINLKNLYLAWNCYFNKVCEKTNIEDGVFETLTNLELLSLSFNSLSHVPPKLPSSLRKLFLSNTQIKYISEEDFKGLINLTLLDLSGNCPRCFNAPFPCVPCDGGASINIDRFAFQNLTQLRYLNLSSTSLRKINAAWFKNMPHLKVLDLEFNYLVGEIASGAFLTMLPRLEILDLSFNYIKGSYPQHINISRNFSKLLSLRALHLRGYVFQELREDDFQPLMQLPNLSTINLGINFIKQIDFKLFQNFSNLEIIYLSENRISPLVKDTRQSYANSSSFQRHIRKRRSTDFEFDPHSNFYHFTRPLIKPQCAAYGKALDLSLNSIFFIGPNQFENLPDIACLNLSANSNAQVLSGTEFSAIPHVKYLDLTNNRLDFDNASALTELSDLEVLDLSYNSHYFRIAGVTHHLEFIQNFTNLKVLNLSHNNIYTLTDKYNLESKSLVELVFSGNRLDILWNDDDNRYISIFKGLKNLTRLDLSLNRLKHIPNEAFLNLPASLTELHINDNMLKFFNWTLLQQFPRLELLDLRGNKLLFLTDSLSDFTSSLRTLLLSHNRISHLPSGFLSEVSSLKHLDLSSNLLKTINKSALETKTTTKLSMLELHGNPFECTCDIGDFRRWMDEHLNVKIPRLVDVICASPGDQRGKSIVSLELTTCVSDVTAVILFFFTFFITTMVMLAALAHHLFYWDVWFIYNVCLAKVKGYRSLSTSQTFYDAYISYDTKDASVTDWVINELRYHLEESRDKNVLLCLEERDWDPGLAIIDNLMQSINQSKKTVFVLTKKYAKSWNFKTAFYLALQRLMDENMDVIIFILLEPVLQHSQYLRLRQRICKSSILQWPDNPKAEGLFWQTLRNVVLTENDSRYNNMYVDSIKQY
The series is described as follows: Agonist activity at human TLR8 expressed in HEK293 cells assessed as induction of receptor activation incubated for 6 hrs by NF-kappaB-luciferase reporter gene assay. It counts as cell-based. Background: Reporter assays use an easily measured gene product as a stand-in for the process of interest.

A short description of series [7]: Metabolic stability in human liver microsomes assessed as compound metabolized at 1 uM after 15 mins. Format: ADME, microsome. Particulars: read-out: Drug metabolism. The essentials: as §1
The target of series [8] is 5-hydroxytryptamine receptor 2A (Homo sapiens, UniProt P28223). Briefly: Inhibition of 5-HT2A receptor (unknown origin).
5-hydroxytryptamine receptor 2A, sequence (P28223 whole entry): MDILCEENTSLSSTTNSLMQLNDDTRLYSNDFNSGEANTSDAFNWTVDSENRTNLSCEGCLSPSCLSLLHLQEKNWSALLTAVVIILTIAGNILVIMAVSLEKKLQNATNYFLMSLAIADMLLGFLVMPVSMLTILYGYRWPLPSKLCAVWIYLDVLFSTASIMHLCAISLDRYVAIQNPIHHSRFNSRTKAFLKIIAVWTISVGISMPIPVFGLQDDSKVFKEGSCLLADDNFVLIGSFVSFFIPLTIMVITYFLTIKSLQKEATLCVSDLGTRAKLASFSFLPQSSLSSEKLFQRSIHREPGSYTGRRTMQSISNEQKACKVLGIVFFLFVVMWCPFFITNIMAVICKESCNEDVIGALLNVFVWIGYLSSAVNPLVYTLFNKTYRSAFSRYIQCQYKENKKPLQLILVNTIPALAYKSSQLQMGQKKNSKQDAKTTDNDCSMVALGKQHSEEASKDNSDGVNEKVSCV
The nature of series [9]: Cytotoxicity against HEK293 cells assessed as reduction in cell viability after 6 hrs by ATP lite assay. Format: cell-based. Conditions: human.
A further series concerns the target D(1A) dopamine receptor (Homo sapiens, UniProt P21728). Briefly: Inhibition of dopamine D1 receptor (unknown origin).
The subject of the next series is HepG2. Briefly: Cytotoxicity against human HepG2 cells. It counts as cell-based.

SMILES strings stand for the structures. pIC50: −log10 of the molar value.

D(1A) dopamine receptor, sequence (P21728 whole entry): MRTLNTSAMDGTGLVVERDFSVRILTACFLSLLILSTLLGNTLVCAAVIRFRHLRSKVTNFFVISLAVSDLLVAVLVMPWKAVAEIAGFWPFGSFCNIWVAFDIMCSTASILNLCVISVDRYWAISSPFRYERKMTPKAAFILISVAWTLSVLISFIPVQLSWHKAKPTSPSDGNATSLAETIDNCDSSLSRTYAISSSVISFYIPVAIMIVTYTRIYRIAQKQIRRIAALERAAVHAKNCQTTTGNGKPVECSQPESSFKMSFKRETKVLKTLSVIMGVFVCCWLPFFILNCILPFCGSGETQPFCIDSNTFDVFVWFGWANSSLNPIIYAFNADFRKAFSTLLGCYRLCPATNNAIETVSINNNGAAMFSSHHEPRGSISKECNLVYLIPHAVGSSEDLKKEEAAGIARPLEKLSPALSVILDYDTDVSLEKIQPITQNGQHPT

As for `CCC[C@@H](CCO)Nc1nc(N)nc2cc(OC)ccc12`, the MEC in [1] was found to be 0.5 µM; in series [4], 0.2 µM; in [6], 0.13 µM. For the same compound, the negative logarithm of the IC50 (pIC50) is 5.63 in series [2]; 6.22 against Cytochrome P450 2D6; under 5.00 in series [5]; 5.75 in series [8]; 5.24 on D(1A) dopamine receptor. Moreover, the results for the metabolised at 0.25 h, 1 µM in [3] and in series [7] were 65% and 35%, respectively. Further, the cytotoxic concentration (CC50) at 6 h in [9] was over 24 µM.
`CCCC[C@@H](CCO)Nc1nc(N)nc2ccc(OC)cc12`: the MEC amounted to 0.88 µM in series [1], 1.85 µM in [4] and 2.81 µM in series [6]. Besides, the metabolised at 0.25 h, 1 µM in series [3] turned out to be 97%; in series [7], 25%. The compound also showed a negative-log IC50 (pIC50) in series [5] of 5.22. For the same compound, the CC50 at 6 h in series [9] is over 24 µM.
Consider `CCCC[C@@H](CCO)Nc1nc(N)nc2cccc(F)c12`, for which the MEC in series [1] is 0.06 µM; in series [4], 0.34 µM; in series [6] it was 0.1 µM. The metabolised at 0.25 h, 1 µM is 25% in [3] and 87% in series [7]. The same compound gave a pIC50 in series [5] of under 5.00. In the series with HepG2, the EC20 was 13.2 µM. In addition, the 50% cytotoxic concentration (CC50) at 6 h in series [9] was over 24 µM.
On to `CCCC[C@@H](CCO)Nc1nc(N)nc2ccccc12`, for which the results for the MEC in series [1], in series [4] and in series [6] were 0.02 µM, 0.08 µM and 0.08 µM, respectively. For the same compound, the metabolised at 0.25 h, 1 µM in [3] was found to be 82%; in [7] it was 45%. Moreover, the negative logarithm of the IC50 (pIC50) in [5] is 5.57. Further, the CC50 at 6 h in series [9] was over 24 µM.
On to `CCCC[C@@H](CCO)Nc1nc(N)nc2c(F)cccc12`, for which the MEC in [1] came out at 0.05 µM; in series [4] it was 0.11 µM; in [6], 0.16 µM. In addition, the metabolised at 0.25 h, 1 µM in series [3] came to 98%; in series [7], 76%. This compound also gave a pIC50 in series [5] of 5.35. In series [9], the 50% cytotoxic concentration (CC50) at 6 h was over 24 µM.
In the case of `CCCC[C@@H](CCO)Nc1nc(N)nc2cccc(C)c12`, the MEC in series [1] is 0.02 µM; in [4], 0.14 µM; in series [6], 0.06 µM. The metabolised at 0.25 h, 1 µM is 82% in series [3] and 67% in series [7]. The compound further had a negative-log IC50 (pIC50) in series [5] of 6.22. The CC50 at 6 h in [9] was over 24 µM.

Usually pIC50 stands for −log10 of the IC50, conventionally taken in molar units. Read a high pIC50 as a small IC50. By CC50 is commonly meant the concentration at which the toxic effect on the cells reaches its halfway point. A word on the EC20: it is the concentration needed for an effect of 20%.

These data come from ChEMBL document CHEMBL4130635, “2,4-Diaminoquinazolines as Dual Toll-like Receptor (TLR) 7/8 Modulators for the Treatment of Hepatitis B Virus” (J Med Chem, 2018).
